Experimental findings from ChEMBL document CHEMBL1811904, “Preventive oral treatment with resveratrol pro-prodrugs drastically reduce colon inflammation in rodents” (J Med Chem, 2010) are described below.

Data set [1] has as its system CCD-18Co. The data set is described as follows: Antiinflammatory activity in human CCD-18Co cells assessed inhibition of IL1beta-induced PGE2 production at 1 to 7.5 uM after 18 hrs. It is filed as functional, cell-based.
The nature of data set [2]: Cytotoxicity against human CCD-18Co cells at >10 uM after 8 hrs by MTT assay. The class given is cell-based. (Formazan colour is commonly taken as a measure of viable cells.)
Data set [3] concerns Mus musculus. The data set is described as follows: Increase in Lactobacilli count in C57BL/6J mouse distal colon mucosa with DSS-induced colon inflammation at 2.1 mg/kg/day, po for 21 days followed by compound dosing for 8 days co-administered with DSS followed by 2.1 mg/kg/day, po dosing for 6 days in absence of DSS by fecal microbiota analysis relative to control. The class given is functional, organism-based. In a few lines:
(§1)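 Fecal samples collected on days 0, 21 (before DSS) and 29 (after 8 days of 1% DSS) from mice fed 2.1 mg/kg day compound in chow. Bifidobacteria, lactobacilli, clostridia, enterobacteria and E. coli counted; ANOVA with Tukey post-hoc, mean ± SD.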

The test system of data set [4] is Mus musculus. The data set is described as follows: Increase in Clostridia count in C57BL/6J mouse distal colon mucosa with DSS-induced colon inflammation at 2.1 mg/kg/day, po for 21 days followed by compound dosing for 8 days co-administered with DSS followed by 2.1 mg/kg/day, po dosing for 6 days in absence of DSS by fecal microbiota analysis relative to control. It is filed as functional, organism-based. In a few lines: as §1

The subject of data set [5] is Mus musculus. The data set is described as follows: Antiinflammatory activity in C57BL/6J mouse model of DSS-induced colon inflammation assessed as reduction in disease activity index at 2.1 mg/kg/day, po for 21 days followed by compound dosing for 8 days co-administered with DSS followed by 2.1 mg/kg/day, po dosing for 6 days in absence of DSS measured on days 29 and day 35. It is filed as functional, organism-based. The method, boiled down: (§2)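 Diet supplemented at 2.1 mg/kg day for 21 days before 8 days of 1% DSS in sterilized drinking water ad libitum; n=10 per group. Body weight followed through DSS and recovery phases; DAI combines stool blood, stool consistency and weight loss. ANOVA with Tukey post-hoc, mean ± SD.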

Data set [6] has as its system Mus musculus. The data set is described as follows: Antiinflammatory activity in C57BL/6J mouse model of DSS-induced colon inflammation assessed as reduction in morphological signs of cell damage at 2.1 mg/kg/day, po for 21 days followed by compound dosing for 8 days co-administered with DSS followed by 2.1 mg/kg/day, po dosing for 6 days in absence of DSS measured on days 29 and day 35. It is filed as functional, organism-based. The method, boiled down: (§3)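 Standard chow with compound at 2.1 mg/kg day for 21 days, then 1% DSS in sterilized drinking water ad libitum for the last 8 days (29 days total); n=10 per group, with control and DSS-only groups. Distal colon sections stained with hematoxylin and eosin and scored by Araki system: 0-4 each for surface epithelial loss, crypt destruction, inflammatory cell infiltration (max 12); mean ± SEM, Kruskal-Wallis then Mann-Whitney.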

The test system of data set [7] is Mus musculus. The data set is described as follows: Increase in Bifidobacterial count in C57BL/6J mouse distal colon mucosa with DSS-induced colon inflammation at 2.1 mg/kg/day, po for 21 days followed by compound dosing for 8 days co-administered with DSS followed by 2.1 mg/kg/day, po dosing for 6 days in absence of DSS by fecal microbiota analysis relative to control. The class given is functional, organism-based. The method, boiled down:
as §1

The subject of data set [8] is Mus musculus. The data set is described as follows: Reduction in Escherichia coli count in C57BL/6J mouse distal colon mucosa with DSS-induced colon inflammation at 2.1 mg/kg/day, po for 21 days followed by compound dosing for 8 days co-administered with DSS followed by 2.1 mg/kg/day, po dosing for 6 days in absence of DSS by fecal microbiota analysis relative to control. It is filed as functional, organism-based. In a few lines:
as §1

Data set [9] has as its system Caco-2. The data set is described as follows: Metabolic stability in human Caco2 cells after 6 hrs by LC-MS-MS analysis. It is filed as ADME, cell-based. The conditions noted are these: caco-2, 6 h. The method, boiled down:
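Compounds incubated with human colon Caco-2 cells; cell media sampled at 6 h and analyzed by LC-MS-MS for parent compound and hydrolysis/conjugation products.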

The subject of data set [10] is Mus musculus. The data set is described as follows: Antiinflammatory activity in C57BL/6J mouse model of DSS-induced colon inflammation assessed as reduction in disease activity index at 2.1 mg/kg/day, po for 8 days co-administered with DSS measure on day 8. The class given is functional, organism-based. The method, boiled down:
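No pre-feeding: compound co-administered with 1% DSS in drinking water for 8 days at 2.1 mg/kg day; n=14 per group, with DSS-only and untreated control groups. DAI scored from stool blood, stool form and weight loss.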

Data set [11] relates to Mus musculus. The data set is described as follows: Antiinflammatory activity in C57BL/6J mouse model of DSS-induced colon inflammation assessed as preservation of mucosal architecture at 2.1 mg/kg/day, po for 21 days followed by compound dosing for 8 days co-administered with DSS followed by 2.1 mg/kg/day, po dosing for 6 days in absence of DSS measured on days 29 and day 35. It is filed as functional, organism-based. In a few lines: as §3

Data set [12] concerns Mus musculus. The data set is described as follows: Antiinflammatory activity in C57BL/6J mouse model of DSS-induced colon inflammation assessed as reduction of colon TNFRp55 level at 2.1 mg/kg/day, po for 21 days followed by compound dosing for 8 days co-administered with DSS followed by 2.1 mg/kg/day, po dosing for 6 days in absence of DSS measured on days 29 and day 35 by chemiluminescence assay. It is filed as functional, organism-based. The method, boiled down: (§4)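 After 21 days of chow with compound at 2.1 mg/kg day and 8 days of 1% DSS, distal colon mucosa (40 mg) homogenized in PBS with protease inhibitors and spun 15,000g, 30 min, 4 °C. Supernatants pooled per group to 300 µg protein and run on a 40-cytokine mouse inflammation antibody array. Chemiluminescent detection, densitometry; duplicate measurements.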

Data set [13] concerns Mus musculus. The data set is described as follows: Antiinflammatory activity in C57BL/6J mouse model of DSS-induced colon inflammation assessed as reduction of colon IL6 level at 2.1 mg/kg/day, po for 21 days followed by compound dosing for 8 days co-administered with DSS followed by 2.1 mg/kg/day, po dosing for 6 days in absence of DSS measured on days 29 and day 35 by chemiluminescence assay. The class given is functional, organism-based. In a few lines: as §4

Data set [14] concerns Mus musculus. The data set is described as follows: Effect on body weight in C57BL/6J mouse model of DSS-induced colon inflammation at 2.1 mg/kg/day, po for 21 days followed by compound dosing for 8 days co-administered with DSS followed by 2.1 mg/kg/day, po dosing for 6 days in absence of DSS measured on days 29 and day 35. It is filed as functional, organism-based. In a few lines:
as §2

The test system of data set [15] is Mus musculus. The data set is described as follows: Antiinflammatory activity in C57BL/6J mouse model of DSS-induced colon inflammation assessed as reduction of colon MIP1gamma level at 2.1 mg/kg/day, po for 21 days followed by compound dosing for 8 days co-administered with DSS followed by 2.1 mg/kg/day, po dosing for 6 days in absence of DSS measured on days 29 and day 35 by chemiluminescence assay. The class given is functional, organism-based. In a few lines:
as §4

For data set [16], the system named is Mus musculus. The data set is described as follows: Antiinflammatory activity in C57BL/6J mouse model of DSS-induced colon inflammation assessed as reduction of colon MIG level at 2.1 mg/kg/day, po for 21 days followed by compound dosing for 8 days co-administered with DSS followed by 2.1 mg/kg/day, po dosing for 6 days in absence of DSS measured on days 29 and day 35 by chemiluminescence assay. It is filed as functional, organism-based. In a few lines: as §4

Data set [17] has as its system CCD-18Co. The data set is described as follows: Antiinflammatory activity in human CCD-18Co cells assessed as inhibition of IL1beta-induced PGE2 production at 2.5 to 25 uM after 18 hrs. It is filed as functional, cell-based.
Data set [18] concerns CCD-18Co. The data set is described as follows: Antiinflammatory activity in human CCD-18Co cells assessed inhibition of IL1beta-induced PGE2 production at 1 uM after 18 hrs. It is filed as functional, cell-based.
Data set [19] relates to Stomach. The data set is described as follows: Stability in C57BL/6J mouse stomach at 84 mg/kg administered through intragastric route measured after 8 hrs by HPLC-MS-MS analysis. Also noted: dose 84 mg/kg, route intragastric. The conditions noted are these: in vivo, po. The class given is ADME, organism-based. The method, boiled down:
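Healthy mice given 84 mg/kg by intragastric probe in ethanol:water (5:95, v:v); n=24 per group, three killed at each of 0.25, 0.5, 1, 2, 4, 8, 12 and 24 h. Stomach contents analyzed by HPLC-MS-MS for parent compounds and metabolites; AUC and Cmax derived.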

Each structure is given as a SMILES string. Activity calls are given as the source filed them. The rule behind the calls is not given here.

Take `CCCCCCCCCCCCCCCC(=O)OC[C@H]1O[C@@H](Oc2cc(O)cc(/C=C/c3ccc(O)cc3)c2)[C@H](O)[C@@H](O)[C@@H]1O`: in [1], the inhibition entry is “Active”. Besides, the Activity result in data set [2] is given as “Toxic”.
`CCCC(=O)OC[C@H]1O[C@@H](Oc2cc(O)cc(/C=C/c3ccc(O)cc3)c2)[C@H](O)[C@@H](O)[C@@H]1O`: the result in data set [3], in data set [4], in data set [5], in data set [6], in data set [7] and in data set [8] was Active. Moreover, the outcome in data set [11], in data set [12], in data set [13], in [14], in data set [15] and in data set [16] was Active. In addition, the inhibition result in [1] is “Active”. In addition, in data set [9], the Stability entry is given as “Stable”. Also, the outcome in data set [10] was inactive.
In the case of `CCCCCCCCCCCC(=O)OC[C@H]1O[C@@H](Oc2cc(O)cc(/C=C/c3ccc(O)cc3)c2)[C@H](O)[C@@H](O)[C@@H]1O`, the inhibition entry in [1] is “Active”. The Activity entry in data set [2] is listed as “Toxic”.
Take `OC[C@H]1O[C@@H](Oc2ccc(/C=C/c3cc(O)cc(O[C@@H]4O[C@H](CO)[C@@H](O)[C@H](O)[C@H]4O)c3)cc2)[C@H](O)[C@@H](O)[C@@H]1O`: the inhibition result in [17] is “inactive”.
Take `CCCCCCCCCCCCCCCCCC(=O)OC[C@H]1O[C@@H](Oc2cc(O)cc(/C=C/c3ccc(O)cc3)c2)[C@H](O)[C@@H](O)[C@@H]1O`: the inhibition result in data set [1] is “Active”. Further, the Activity result in data set [2] is “Toxic”.
Turning to `OC[C@H]1O[C@@H](Oc2cc(O)cc(/C=C/c3ccc(O)cc3)c2)[C@H](O)[C@@H](O)[C@@H]1O`, the result in [3], in data set [5], in data set [7], in data set [10] and in [14] was inactive. Besides, the result in [6], in [11], in data set [12], in data set [13], in data set [15] and in [16] was Active. Also, the inhibition entry in data set [17] was “inactive”.
`Oc1ccc(/C=C/c2cc(O)cc(O)c2)cc1` [RESVERATROL]: the inhibition entry in data set [18] and in [17] was “Active” throughout. Moreover, the Stability entry in [19] and in data set [9] was “Stable” in each case. The result in [3], in data set [5], in data set [7], in data set [10] and in data set [14] was inactive. For the same compound, the outcome in data set [4], in data set [6], in data set [8], in data set [11], in data set [12] and in data set [13] was Active. Moreover, the outcome in data set [15] and in data set [16] was Active.
In the case of `OC[C@H]1O[C@@H](Oc2cc(/C=C/c3ccc(O)cc3)cc(O[C@@H]3O[C@H](CO)[C@@H](O)[C@H](O)[C@H]3O)c2)[C@H](O)[C@@H](O)[C@@H]1O`, the outcome in data set [3], in data set [5], in data set [7], in data set [10] and in data set [14] was inactive. In addition, the result in [6], in data set [11], in data set [12], in data set [13], in data set [15] and in [16] was Active. Further, in data set [17], the inhibition result is “inactive”.
As for `OC[C@H]1O[C@@H](Oc2ccc(/C=C/c3cc(O)cc(O)c3)cc2)[C@H](O)[C@@H](O)[C@@H]1O`, the inhibition result in data set [17] was “Active”.
Turning to `CCCCCCCC(=O)OC[C@H]1O[C@@H](Oc2cc(O)cc(/C=C/c3ccc(O)cc3)c2)[C@H](O)[C@@H](O)[C@@H]1O`, the result in [3], in data set [4], in [5], in data set [6], in data set [7] and in [8] was Active. Moreover, the outcome in [11], in data set [12], in [13], in [14], in data set [15] and in data set [16] was Active. Besides, the inhibition entry in data set [1] was “Active”. Also, the Stability result in data set [9] is recorded as “Stable”. For the same compound, the result in data set [10] was inactive.
